{"source": "paper PMC7474130", "about": "(Journal of Pharmaceutical Analysis, 2020)", "key": {"[1]": {"format": "in vivo, Male Sprague-Dawley (SD) rats", "details": "for Cmax / half-life: male, Sprague-Dawley, rat, po, 6.8 g/kg", "procedure,_shortened": "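Untreated male SD rats (220 ± 20 g; six) were housed at 25 ± 3 °C and 45 ± 5% humidity with free access to food and water. Plasma was analysed by UHPLC-Q-Orbitrap-MS (IS, 1/concentration2-weighted calibration), with non-compartmental analysis.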"}, "[2]": {"format": "in vivo, Male Sprague-Dawley (SD) rats", "details": "plasma; for AUC0-t / AUC0-∞: IM rats, oral ZSS aqueous extract 6.8 g/kg, mean ± SD, n = 6; for Cmax / Tmax / half-life: male, Sprague-Dawley, rat, po, 6.8 g/kg", "procedure,_shortened": "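Male SD rats (220 ± 20 g) made insomniac with PCPA 400 mg/kg i.p. daily for three days (suspended in 0.5% CMC-Na); six rats. Plasma (3500 × g, 10 min, 4 °C) was held at −80 °C. Analysis used UHPLC-Q-Orbitrap-MS with internal standards and non-compartmental parameters.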"}, "[3]": {"assay": "Stability of analytes in rat plasma under different storage conditions", "format": "in vitro ADME", "procedure,_shortened": "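Blank rat plasma spiked at three QC concentrations, five replicates each. Plasma (100 μL) was precipitated with three volumes of acetonitrile plus IS, vortexed 5 min, centrifuged at 13,000 × g for 10 min at 4 °C, then dried under nitrogen. It was reconstituted in initial mobile phase and re-centrifuged. Extracts were held in the auto-sampler at 4 °C, then 3 μL injected. Quantitation used analyte/IS peak-area ratios on a 1/concentration2-weighted linear calibration.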"}, "[4]": {"details": "NC rats, oral ZSS aqueous extract 6.8 g/kg, plasma, mean ± SD, n = 6"}, "[5]": {"details": "extracted plasma QC samples, 4 °C for 12 h (auto-sampler), high QC level"}, "[6]": {"details": "extracted plasma QC samples, 4 °C for 12 h (auto-sampler), low QC level"}, "[7]": {"details": "extracted plasma QC samples, 4 °C for 12 h (auto-sampler), middle QC level"}, "[8]": {"details": "rat plasma, Frozen for 30 days (−80 °C), high QC level"}, "[9]": {"details": "rat plasma, Frozen for 30 days (−80 °C), low QC level"}, "[10]": {"details": "rat plasma, Frozen for 30 days (−80 °C), middle QC level"}, "[11]": {"details": "rat plasma, Three freeze-thaw cycles, high QC level"}, "[12]": {"details": "rat plasma, Three freeze-thaw cycles, low QC level"}, "[13]": {"details": "rat plasma, Three freeze-thaw cycles, middle QC level"}}, "note": "Read-outs that look alike come from different tables or passages of the source."}
{"compound": "COc1cc2c(cc1O)C(Cc1ccc(O)cc1)NCC2", "note": "(stereo not drawn) [Coclaurine, coclaurine]", "values": [{"measurement": "AUC0-t", "setting": "[1]; [4]", "value": "1.08 ± 0.30", "unit": "μg/L･h"}, {"measurement": "AUC0-∞", "setting": "[1]; [4]", "value": "1.13 ± 0.27", "unit": "μg/L･h"}, {"measurement": "Tmax", "setting": "[1]; [4]", "value": "16.2 ± 5.4", "unit": "min"}, {"measurement": "Cmax", "setting": "[1]; plasma", "value": "1.98 ± 0.82", "unit": "ng/mL"}, {"measurement": "half-life", "setting": "[1]; plasma", "value": "27 ± 10.2", "unit": "min"}, {"measurement": "AUC0-t", "setting": "[2]", "value": "0.91 ± 0.26", "unit": "μg/L･h"}, {"measurement": "AUC0-∞", "setting": "[2]", "value": "0.93 ± 0.28", "unit": "μg/L･h"}, {"measurement": "Cmax", "setting": "[2]", "value": "2.48 ± 0.98", "unit": "ng/mL"}, {"measurement": "Tmax", "setting": "[2]", "value": "13.8 ± 5.4", "unit": "min"}, {"measurement": "half-life", "setting": "[2]", "value": "24.6 ± 16.8", "unit": "min"}, {"measurement": "Stability, Accuracy (RE, %)", "setting": "[3]; [5]", "value": 7.71, "unit": "%"}, {"measurement": "Stability, Accuracy (RE, %)", "setting": "[3]; [6]", "value": 14.88, "unit": "%"}, {"measurement": "Stability, Accuracy (RE, %)", "setting": "[3]; [7]", "value": 3.35, "unit": "%"}, {"measurement": "Stability, Accuracy (RE, %)", "setting": "[3]; [8]", "value": "−1.99", "unit": "%"}, {"measurement": "Stability, Accuracy (RE, %)", "setting": "[3]; [9]", "value": 14.76, "unit": "%"}, {"measurement": "Stability, Accuracy (RE, %)", "setting": "[3]; [10]", "value": 9.58, "unit": "%"}, {"measurement": "Stability, Accuracy (RE, %)", "setting": "[3]; [11]", "value": 8.75, "unit": "%"}, {"measurement": "Stability, Accuracy (RE, %)", "setting": "[3]; [12]", "value": 11.85, "unit": "%"}, {"measurement": "Stability, Accuracy (RE, %)", "setting": "[3]; [13]", "value": 9.48, "unit": "%"}]}
{"compound": "COc1ccc2c(c1O)-c1c(O)c(OC)cc3c1[C@H](C2)[N+](C)(C)CC3", "note": "[Magnoflorine, magnoflorine]", "values": [{"measurement": "AUC0-t", "setting": "[1]; [4]", "value": "54.56 ± 21.90", "unit": "μg/L･h"}, {"measurement": "AUC0-∞", "setting": "[1]; [4]", "value": "69.51 ± 28.52", "unit": "μg/L･h"}, {"measurement": "Cmax", "setting": "[1]; plasma", "value": "40.6 ± 12.7", "unit": "ng/mL"}, {"measurement": "half-life", "setting": "[1]; plasma", "value": "190 ± 118", "unit": "min"}, {"measurement": "AUC0-t", "setting": "[2]", "value": "45.13 ± 24.46", "unit": "μg/L･h"}, {"measurement": "AUC0-∞", "setting": "[2]", "value": "51.87 ± 23.75", "unit": "μg/L･h"}, {"measurement": "Cmax", "setting": "[2]", "value": "35.1 ± 13.7", "unit": "ng/mL"}, {"measurement": "Tmax", "setting": "[2]", "value": "12 ± 4.2", "unit": "min"}, {"measurement": "half-life", "setting": "[2]", "value": "161 ± 76.8", "unit": "min"}, {"measurement": "Stability, Accuracy (RE, %)", "setting": "[3]; [5]", "value": 11.25, "unit": "%"}, {"measurement": "Stability, Accuracy (RE, %)", "setting": "[3]; [6]", "value": "−4.56", "unit": "%"}, {"measurement": "Stability, Accuracy (RE, %)", "setting": "[3]; [7]", "value": "−11.99", "unit": "%"}, {"measurement": "Stability, Accuracy (RE, %)", "setting": "[3]; [8]", "value": 9.01, "unit": "%"}, {"measurement": "Stability, Accuracy (RE, %)", "setting": "[3]; [9]", "value": "−14.77", "unit": "%"}, {"measurement": "Stability, Accuracy (RE, %)", "setting": "[3]; [10]", "value": 0.05, "unit": "%"}, {"measurement": "Stability, Accuracy (RE, %)", "setting": "[3]; [11]", "value": 8.06, "unit": "%"}, {"measurement": "Stability, Accuracy (RE, %)", "setting": "[3]; [12]", "value": "−5.49", "unit": "%"}, {"measurement": "Stability, Accuracy (RE, %)", "setting": "[3]; [13]", "value": 5.31, "unit": "%"}]}
{"compound": "COc1cc2oc(-c3ccc(O)cc3)cc(=O)c2c(O)c1[C@@H]1O[C@H](CO)[C@@H](O)[C@H](O)[C@H]1O", "note": "[swertisin]", "values": [{"measurement": "concentration in rat plasma", "setting": "[1]; after oral administration of ZSS aqueous extract", "value": "too low for detection"}, {"measurement": "content in bile and feces", "setting": "[1]; after oral administration of ZSS aqueous extract, data not open", "value": "high content"}]}
